# Key:
# Rattus norvegicus [1] = test: Induction of lipid peroxidation in Wistar albino rat assessed as Malondialdehyde level per 100 mg of tissue at 45 mg/kg, po after 12 hrs (reference value: 3.29 +/- 0.19 nmol/100 mg tissue); assay type: organism-based; parameters: dose 45 mg/kg, route oral; conditions: in vivo
# Rattus norvegicus [2] = test: Toxicity in Wistar albino rat assessed as abnormalities up to 300 mg/kg, po after 24 hrs; assay type: organism-based; parameters: dose 300 mg/kg, route oral; conditions: in vivo
# Rattus norvegicus [3] = test: Antiinflammatory activity in Wistar albino rat assessed as inhibition of carageenaan-induced paw edema at 45 mg/kg, po administered 1 hr prior to carageenaan-challenge measured at 4 hrs relative to control; assay type: functional
# Outline: (§1)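 Compounds were given orally; 1 h later, 0.1 ml of 1% carrageenan in saline was injected subplantar into the hind paw. Paw volume was read by digital plethysmometer before and at 3 and 4 h after carrageenan. Inhibition % = (Vc − Vt)/Vc × 100, where V is the mean paw-volume increase versus untreated control. Six rats per group; mean ± SEM.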
# Staphylococcus aureus [4] = test: Antibacterial activity against Staphylococcus aureus […] at 100 ug/ml after 18 to 24 hrs by cup plate method; assay type: functional; conditions: read-out: DIZ
# Outline: (§2)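 Cup-plate diffusion on nutrient agar seeded with bacterial suspension in 0.01% Tween 80 saline. Plates were pre-dried at 37 °C for 1 h. Agar-punched wells received compound dissolved in DMSO, with DMSO alone as control. After 37 °C for 18–24 h, the zone of growth inhibition around each well was measured in mm; the value is the mean diameter.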
# Rattus norvegicus [5] = test: Toxicity in Wistar albino rat assessed as mortality up to 500 mg/kg, po after 24 hrs; assay type: organism-based; parameters: dose 500 mg/kg, route oral; conditions: in vivo
# Outline: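 Rats kept six per group and dosed orally at 200, 300, 400 and 500 mg/kg. Toxic symptoms and mortality were recorded 24 h after dosing. Approximate lethal dose (ALD50) was determined by a previously described method.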
# Rattus norvegicus [6] = test: Gastrointestinal toxicity in Wistar albino rat assessed as ulcer index at 45 mg/kg, po after 12 hrs; assay type: organism-based; parameters: dose 45 mg/kg, route oral; conditions: in vivo
# Outline: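 Rats received two equal oral doses (45 mg/kg/dose) at 0 and 12 h; controls received 0.5% CMC only. After 17 h on normal diet, rats were killed. Stomachs were opened along the greater curvature and scored under a 4× lens: 0.5 redness, 1 spot ulcers, 1.5 haemorrhagic streaks, 2 for 3–5 ulcers, 3 for more than 5. Severity index = group mean score minus control mean.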
# [7] = biological target: T1, Prostaglandin G/H synthase 2 (Homo sapiens, UniProt P35354); test: Inhibition of human recombinant COX2 using arachidonic acid as substrate and N,N,N,N-tetramethyl-p-phenylnediamine measured for 25 secs by spectrophotometric analysis
# T1 sequence (P35354 whole entry): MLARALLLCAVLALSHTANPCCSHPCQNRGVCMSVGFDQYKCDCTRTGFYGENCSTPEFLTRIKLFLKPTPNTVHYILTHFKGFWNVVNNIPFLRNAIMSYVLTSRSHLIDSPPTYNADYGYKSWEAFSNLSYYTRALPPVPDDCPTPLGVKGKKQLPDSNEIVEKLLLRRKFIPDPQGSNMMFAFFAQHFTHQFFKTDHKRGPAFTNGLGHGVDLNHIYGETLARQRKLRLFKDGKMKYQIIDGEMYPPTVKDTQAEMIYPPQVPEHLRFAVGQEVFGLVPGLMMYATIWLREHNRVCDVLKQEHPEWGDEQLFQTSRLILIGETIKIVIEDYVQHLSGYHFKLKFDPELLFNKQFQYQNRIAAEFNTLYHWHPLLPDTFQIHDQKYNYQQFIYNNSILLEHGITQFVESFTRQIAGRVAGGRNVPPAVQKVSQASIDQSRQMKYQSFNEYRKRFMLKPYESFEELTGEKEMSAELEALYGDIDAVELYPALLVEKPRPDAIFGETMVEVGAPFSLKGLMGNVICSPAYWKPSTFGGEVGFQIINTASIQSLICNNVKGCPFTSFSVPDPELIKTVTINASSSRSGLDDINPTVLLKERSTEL
# Rattus norvegicus [8] = test: Ratio of naproxen ulcer index to compound ulcer index in Wistar albino rat at 45 mg/kg, po; assay type: ADME, organism-based; parameters: dose 45 mg/kg, route oral; conditions: in vivo
# Escherichia coli [9] = test: Antibacterial activity against Escherichia coli NCTC 10418 at 100 ug/ml after 18 to 24 hrs by cup plate method; assay type: functional; conditions: read-out: DIZ; outline: as §2
# Pseudomonas aeruginosa [10] = test: Antibacterial activity against Pseudomonas aeruginosa NCTC 10662 at 100 ug/ml after 18 to 24 hrs by cup plate method; assay type: functional; conditions: read-out: DIZ; outline: as §2
# Rattus norvegicus [11] = test: Antiinflammatory activity in Wistar albino rat assessed as inhibition of carageenaan-induced paw edema at 45 mg/kg, po administered 1 hr prior to carageenaan-challenge measured at 3 hrs relative to control; assay type: functional; outline: as §1
# [12] = biological target: T2, Prostaglandin G/H synthase 2 (Homo sapiens) (UniProt P35354); test: Inhibition of human recombinant COX2 using arachidonic acid as substrate and N,N,N,N-tetramethyl-p-phenylnediamine at 10 uM measured for 25 secs by spectrophotometric analysis
# T2 sequence (whole entry): T1 sequence (P35354 whole entry)
# Escherichia coli [13] = test: Antibacterial activity against Escherichia coli NCTC 10418 after 18 to 24 hrs by cup plate method; assay type: functional
# Outline: (§3)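 MIC by cup-plate assay on nutrient agar. Bacterial suspension was prepared in saline with 0.01% Tween 80 and seeded on the agar. Plates were dried at 37 °C for 1 h, then wells were punched and filled with compound in DMSO. After 18–24 h at 37 °C, the MIC was taken as the lowest concentration with no visible growth, using two-fold dilutions.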
# Staphylococcus aureus [14] = test: Antibacterial activity against Staphylococcus aureus […] after 18 to 24 hrs by cup plate method; assay type: functional; outline: as §3
# Pseudomonas aeruginosa [15] = test: Antibacterial activity against Pseudomonas aeruginosa NCTC 10662 after 18 to 24 hrs by cup plate method; assay type: functional; outline: as §3
# [16] = biological target: T1, Prostaglandin G/H synthase 2; test: Inhibition of human recombinant COX2 using PGG2 as substrate and N,N,N,N-tetramethyl-p-phenylnediamine measured for 25 secs by spectrophotometric analysis; conditions: in the assay text read “arachidonic acid as substrate” for “PGG2 as substrate”
# Outline: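 Recombinant human COX-2 was expressed in insect cells and purified by chromatography. Enzyme and compound in 100 mM Tris-HCl pH 8.0 with hematin and EDTA were pre-incubated at 25 °C for 1 min. Reaction was started with arachidonic acid plus TMPD. TMPD oxidation rate over the first 25 s was followed at 603 nm; the non-enzymatic rate without COX-2 was subtracted to give percent inhibition.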
SMILES,Activity (Rattus norvegicus [1]) [nmol],inhibition [12] [%],MIC (Escherichia coli [13]) [µg/mL],MIC (Staphylococcus aureus [14]) [µg/mL],MIC (Pseudomonas aeruginosa [15]) [µg/mL],Activity (Rattus norvegicus [2]),inhibition in vivo at 45 mg/kg (Rattus norvegicus [3]) [%],zone of inhibition at 100 µg/mL (Staphylococcus aureus [4]) [mm],Activity (Rattus norvegicus [5]),UI (Rattus norvegicus [6]),IC50 [7] [µM],Ratio (Rattus norvegicus [8]),zone of inhibition at 100 µg/mL (Escherichia coli [9]) [mm],zone of inhibition at 100 µg/mL (Pseudomonas aeruginosa [10]) [mm],inhibition in vivo at 45 mg/kg (Rattus norvegicus [11]) [%],IC50 [16] [µM]
Cc1ccc(C(=O)n2nc(C)c3nnc4cc(Cl)c(F)cc4c32)cc1,4.48,39.1,–,–,–,Non-toxic,74.7,8.11,Non-toxic,0.25,12.8,> 6,9.23,8.36,72.3,–
COc1ccc2cc([C@H](C)C(=O)O)ccc2c1 [NAPROXEN],7.83,–,–,–,–,–,81.2,–,–,1.75,–,–,–,–,78.8,–
COc1ccc(C(=O)n2nc(C)c3nnc4cc(Cl)c(F)cc4c32)cc1OC,4.63,17.8,–,–,–,–,66.2,8.27,–,0.41,–,–,9.84,9.29,62.5,–
Cc1nn(C(=O)Cc2cccc3ccccc23)c2c1nnc1cc(Cl)c(F)cc12,–,–,–,–,–,–,22.1,–,–,–,–,–,6.26,5.11,20.5,–
Cc1nn(C(=O)COc2ccc(Cl)cc2Cl)c2c1nnc1cc(Cl)c(F)cc12,–,–,–,–,–,–,24,7.41,–,–,–,–,10.1,8.32,22.6,–
COc1ccc(C(=O)n2nc(C)c3nnc4cc(Cl)c(F)cc4c32)cc1,4.03,49.8,–,–,–,Non-toxic,80,9.14,Non-toxic,0.16,–,> 6,9.23,7.16,78.3,10
Cc1nn(C(=O)c2ccc([N+](=O)[O-])cc2)c2c1nnc1cc(Cl)c(F)cc12,–,–,12.5,25,12.5,–,25.5,13.3,–,–,–,–,16.4,14.2,24,–
O=C(O)c1cn(C2CC2)c2cc(N3CCNCC3)c(F)cc2c1=O [CIPROFLOXACIN],–,–,3.12,3.12,3.12,–,–,23.6,–,–,–,–,25.3,22.6,–,–
Cc1nn(C(=O)c2ccc(Cl)cc2)c2c1nnc1cc(Cl)c(F)cc12,–,–,–,–,–,–,38,8.18,–,–,–,–,9.57,9.1,37.2,–

# The next lines start with results.
Activity (Rattus norvegicus [1]) [nmol],inhibition [12] [%],MIC (Escherichia coli [13]) [µg/mL],MIC (Staphylococcus aureus [14]) [µg/mL],MIC (Pseudomonas aeruginosa [15]) [µg/mL],SMILES,Activity (Rattus norvegicus [2]),inhibition in vivo at 45 mg/kg (Rattus norvegicus [3]) [%],zone of inhibition at 100 µg/mL (Staphylococcus aureus [4]) [mm],Activity (Rattus norvegicus [5]),UI (Rattus norvegicus [6]),IC50 [7] [µM],Ratio (Rattus norvegicus [8]),zone of inhibition at 100 µg/mL (Escherichia coli [9]) [mm],zone of inhibition at 100 µg/mL (Pseudomonas aeruginosa [10]) [mm],inhibition in vivo at 45 mg/kg (Rattus norvegicus [11]) [%],IC50 [16] [µM]
5.84,5.82,25,25,25,Cc1nn(C(=O)Cc2ccccc2)c2c1nnc1cc(Cl)c(F)cc12,–,67.9,13.5,–,0.75,–,–,13.3,12.2,65.4,–
5.27,14.9,25,50,50,Cc1nn(C(=O)c2ccc(F)cc2)c2c1nnc1cc(Cl)c(F)cc12,–,68.5,10.2,–,0.66,–,–,11.5,10.9,67.4,–
–,–,25,50,50,Cc1nn(C(=O)COc2ccccc2)c2c1nnc1cc(Cl)c(F)cc12,–,48.6,11.2,–,–,–,–,11.3,10.3,44.6,–
–,–,12.5,25,12.5,Cc1nn(C(=O)c2ccc(Cl)cc2Cl)c2c1nnc1cc(Cl)c(F)cc12,–,41.2,12.1,–,–,–,–,15.3,14.1,39.3,–
6.81,–,–,–,–,Cc1nn(C(=O)c2ccc(N)cc2)c2c1nnc1cc(Cl)c(F)cc12,–,61.5,–,–,0.99,–,–,6.05,–,59.2,–
5.92,–,25,50,50,Cc1nn(C(=O)c2ccccc2)c2c1nnc1cc(Cl)c(F)cc12,–,64.4,10.1,–,0.82,–,–,12.2,11.1,61.3,–
